Experimental data reported in ChEMBL document CHEMBL1649438, “Activities of ceftobiprole and other cephalosporins against extracellular and intracellular (THP-1 macrophages and keratinocytes) forms of methicillin-susceptible and methicillin-resistant Staphylococcus aureus” (Antimicrob Agents Chemother, 2009).
Converted amounts (≈) assume the structure as drawn.

Tests used:
[1] = tested on: Staphylococcus aureus; test: Antimicrobial activity against methicillin-susceptible Staphylococcus aureus ATCC 25923 infected in human keratinocytes assessed as bacterial count per mg of cell protein at low extracellular compound concentration after 24 hrs; assay type: functional
Summary of the method: (§1)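 Primary human skin keratinocytes were grown in defined keratinocyte serum-free medium and infected with S. aureus to 1.5 × 10^6 to 3.0 × 10^6 CFU/mg cell protein. Cells were exposed 24 h to increasing extracellular concentrations. Response was the log10 CFU change from the postphagocytosis inoculum, fitted by a Hill equation with slope 1. Cs is the concentration giving CFU equal to the original inoculum, found by graphical interpolation.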

[2] = tested on: Staphylococcus aureus; test: Ratio of MIC for beta-lactamase-negative methicillin-susceptible Staphylococcus aureus ATCC 25923 by microdilution method at pH 7.4 to ratio of MIC for beta-lactamase-negative methicillin-susceptible Staphylococcus aureus ATCC 25923 by microdilution method at pH 5.5; assay type: functional
Summary of the method: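 MICs were measured by broth microdilution, with the broth adjusted to pH 7.4 or pH 5.5 before inoculation. pH was confirmed at the end of the assay to within ±0.1 unit. The value is the fold decrease in MIC between pH 7.4 and pH 5.5.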

[3] = tested on: Staphylococcus aureus; test: Ratio of MIC for hospital-acquired methicillin-resistant Staphylococcus aureus ATCC 33591 by microdilution method at pH 7.4 to ratio of MIC for hospital-acquired methicillin-resistant Staphylococcus aureus ATCC 33591 by microdilution method at pH 5.5; assay type: functional
Summary of the method: (§2)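 MICs were determined by broth microdilution at pH 7.4 and pH 5.5. Broth was adjusted before inoculation, and pH was confirmed maintained (±0.1 unit) at the end.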

[4] = tested on: Staphylococcus aureus; test: Bacteriostatic activity against methicillin-resistant Staphylococcus aureus ATCC 33591 infected in human keratinocytes assessed as change in bacterial count after 24 hrs; assay type: functional
Summary of the method: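 Primary human skin keratinocytes were grown in defined keratinocyte serum-free medium, infected, then incubated 24 h with increasing extracellular drug concentrations. Response was the change in log10 CFU/mg cell protein versus the post-phagocytosis inoculum, fitted to a Hill equation with slope factor 1. Static concentration (mg/liter, total drug) was taken by graphical interpolation where CFU equalled the original inoculum.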

[5] = tested on: Staphylococcus aureus; test: Antimicrobial activity against methicillin-resistant Staphylococcus aureus ATCC 33591 infected in human keratinocytes assessed as bacterial count per mg of cell protein at low extracellular compound concentration after 24 hrs; assay type: functional
Summary of the method: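 Primary human skin keratinocytes were grown in defined keratinocyte serum-free medium, infected with a postphagocytosis inoculum of 1.5 × 10⁶ to 3.0 × 10⁶ CFU/mg cell protein, then exposed 24 h to increasing extracellular antibiotic concentrations. Change in log10 CFU/mg protein from the inoculum was fitted to a Hill equation with slope 1. E0 and Emax were extrapolated to infinitely low and high concentrations, in total drug mg/liter.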

[6] = tested on: Staphylococcus aureus; test: Bacteriostatic activity against methicillin-susceptible Staphylococcus aureus ATCC 25923 infected in human keratinocytes assessed as change in bacterial count after 24 hrs; assay type: functional; summary of the method: as §1
[7] = tested on: Staphylococcus aureus; test: Antimicrobial activity against methicillin-susceptible Staphylococcus aureus ATCC 25923 infected in human keratinocytes assessed as bacterial count per mg of cell protein at high extracellular compound concentration after 24 hrs; assay type: functional; summary of the method: as §1
[8] = tested on: Staphylococcus aureus; test: Antimicrobial activity against methicillin-susceptible Staphylococcus aureus ATCC 25923 infected in human keratinocytes assessed as change in bacterial count after 24 hrs; assay type: functional, organism-based; conditions: ATCC 25923, 24 h; summary of the method: as §1
[9] = tested on: Staphylococcus aureus; test: Ratio of MIC for hospital-acquired methicillin-resistant Staphylococcus aureus ATCC 33591 by microdilution method at pH 5.5 to MIC for beta-lactamase-negative methicillin-susceptible Staphylococcus aureus ATCC 25923 by microdilution method at pH 5.5; assay type: functional; summary of the method: as §2
[10] = tested on: Staphylococcus aureus; test: microbe, parasite or virus in culture; conditions: ATCC 11632
[11] = tested on: Staphylococcus aureus; test: microbe, parasite or virus in culture; conditions: ATCC 25923
[12] = tested on: Staphylococcus aureus; test: Antimicrobial activity against hospital-acquired vancomycin-intermediate Staphylococcus aureus NRS126 obtained from bloodstream infection of patient by microdilution method at pH 5.5
[13] = tested on: Staphylococcus aureus; test: Antimicrobial activity against hospital-acquired methicillin-resistant Staphylococcus aureus N4112910 obtained from nasal swap of patient by microdilution method at pH 5.5

## CO[C@@]1(NC(=O)Cc2cccs2)C(=O)N2C(C(=O)O)=C(COC(N)=O)CS[C@@H]21 [CEFOXITIN]
[1]
  log10cfu: 3.06
[2]
  fold change (FC): 4
[3]
  fold change (FC): 512
[4]
  Activity: >200 mg/L
[5]
  log10cfu: 2.36
[6]
  Activity: 1.84 mg/L
[7]
  log10cfu: -0.91
[8]
  EC50: 0.55 µg/mL (≈ 1.29 µM)

## CO/N=C(\C(=O)N[C@@H]1C(=O)N2C(C(=O)O)=C(CSc3nc(=O)c(O)nn3C)CS[C@H]12)c1csc(N)n1 [CEFTRIAXONE]
[1]
  log10cfu: 2.44
[2]
  fold change (FC): 16
[3]
  fold change (FC): 512
[4]
  Activity: >200 mg/L
[9]
  fold change (FC): 4
[5]
  log10cfu: 2.09
[6]
  Activity: 14.8 mg/L
[7]
  log10cfu: -0.3
[8]
  EC50: 1.83 µg/mL (≈ 3.3 µM)

## CO/N=C(\C(=O)N[C@@H]1C(=O)N2C(C(=O)O)=C(COC(N)=O)CS[C@H]12)c1ccco1 [CEFUROXIME]
[1]
  log10cfu: 3.23
[2]
  fold change (FC): 16
[3]
  fold change (FC): 128
[4]
  Activity: 200 mg/L
[9]
  fold change (FC): 4
[5]
  log10cfu: 2.75
[6]
  Activity: 0.26 mg/L
[7]
  log10cfu: -0.42
[8]
  EC50: 0.27 µg/mL (≈ 0.636 µM)

## CC1=C(C(=O)O)N2C(=O)[C@@H](NC(=O)[C@H](N)c3ccccc3)[C@H]2SC1 [CEPHALEXIN ANHYDROUS]
[1]
  log10cfu: 3.09
[2]
  fold change (FC): 2
[3]
  fold change (FC): 16
[9]
  fold change (FC): 16
[5]
  log10cfu: 2.42
[6]
  Activity: 200 mg/L
[7]
  log10cfu: 0.035
[8]
  EC50: 0.27 µg/mL (≈ 0.777 µM)

## CN[C@H](CC(C)C)C(=O)N[C@H]1C(=O)N[C@@H](CC(N)=O)C(=O)N[C@H]2C(=O)N[C@H]3C(=O)N[C@H](C(=O)N[C@H](C(=O)O)c4cc(O)cc(O)c4-c4cc3ccc4O)[C@H](O)c3ccc(c(Cl)c3)Oc3cc2cc(c3O[C@@H]2O[C@H](CO)[C@@H](O)[C@H](O)[C@H]2O[C@H]2C[C@](C)(N)[C@H](O)[C@H](C)O2)Oc2ccc(cc2Cl)[C@H]1O [VANCOMYCIN]
[10]
  MIC: 0.25 µg/mL (≈ 0.173 µM)
[11]
  MIC: 0.25 µg/mL (≈ 0.173 µM)
[12]
  MIC: 0.25 µg/mL (≈ 0.173 µM)
[13]
  MIC: 0.25 µg/mL (≈ 0.173 µM)
